The results in this text go back to article PMC10422018 (Molecular Therapy, 2023).

Data set [1] deals with 3T3-L1 adipocytes. As to the kind of experiment: Glycerol release from 3T3-L1 adipocytes treated with C26 CM. In kind it is cell-based, mouse. Conditions: 24 h.
Data set [2] can be described thus: Stability of the peptides in solution. In kind it is physicochemical. Conditions: peptide in solution.
Data set [3] deals with 3T3-L1 adipocytes. The data set can be described thus: LPS-induced glycerol release from 3T3-L1 adipocytes. Conditions: 0.5 µM or 5 µM, 1µg/ml LPS, 24 h. In kind it is cell-based, mouse. The gist of the method:
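3T3-L1 preadipocytes were differentiated with 1 μg/mL insulin, 0.25 μM dexamethasone and 0.5 mM IBMX, then used 8–12 days post-differentiation. Glycerol was measured with a glycerol kit, either directly in culture medium or in Krebs-Ringer buffer (3% BSA, 5 mM glucose) collected over 2 h after a 1 h preincubation. Experiments were repeated at least 2–3 times, each with n ≥3 technical replicates.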

Turning to `NC(=O)c1ncn([C@@H]2O[C@H](COP(=O)(O)O)[C@@H](O)[C@H]2O)c1N` [AICAR, 5-aminoimidazole-4-carboxamide ribonucleotide], the “C26 CM-induced glycerol release” value in data set [1] (indicated concentrations of AICAR) is “reduced C26 CM-induced glycerol release at higher doses”.
For `C#CC[C@H](NC(=O)[C@H](CCCCN)NC(=O)[C@H](CCCCN)NC(=O)[C@H](Cc1c[nH]c2ccccc12)NC(=O)[C@H](CCCCN)NC(=O)[C@H](CCSC)NC(=O)[C@H](CCCNC(=N)N)NC(=O)[C@H](CCCNC(=N)N)NC(=O)[C@H](CC(N)=O)NC(=O)[C@H](CCC(N)=O)NC(=O)[C@H](Cc1ccccc1)NC(=O)[C@H](Cc1c[nH]c2ccccc12)NC(=O)[C@@H](NC(=O)[C@H](CCCCN)NC(=O)[C@@H](NC(=O)[C@H](CCC(N)=O)NC(=O)[C@@H](N)CCCNC(=N)N)[C@@H](C)CC)[C@@H](C)CC)C(=O)N[C@@H](CC(N)=O)C(=O)N[C@@H](Cc1c[nH]cn1)C(=O)N[C@H](C(=O)N[C@@H](CCSC)C(=O)N[C@@H](CC(C)C)C(=O)N[C@@H](CC(N)=O)C(=O)N[C@@H](Cc1c[nH]cn1)C(=O)N[C@@H](CC(C)C)C(=O)N[C@@H](Cc1ccc(O)cc1)C(=O)N[C@@H](C)C(=O)N[C@@H](CC(C)C)C(=O)N[C@@H](CO)C(=O)N[C@H](C(=O)N[C@@H](CCCCN)C(=O)N[C@@H](CC(=O)O)C(=O)NCC(=O)N[C@H](C(N)=O)C(C)C)[C@@H](C)CC)C(C)C` [Pen-X-ACIP], in data set [2], the “Degradation products in mass spectrometry” value is given as “No degradation products were detected”.
Take MK8722: the LPS-induced glycerol release result in data set [3] is “inhibited”. For the same compound, in data set [1] (0.5 µM or 5 µM), the “C26 CM-induced lipolysis (glycerol release)” value was “reduced C26 CM-induced lipolysis dose dependently”.
